Reference: ChEMBL document CHEMBL1149905, “A mutual prodrug ester of GABA and perphenazine exhibits antischizophrenic efficacy with diminished extrapyramidal effects” (J Med Chem, 2008)
Active and inactive are the calls of the source.

Columns and labels:
[1] = test system: Rattus norvegicus; test: Increase in prolactin level in Wistar rat plasma at 7.5 mg/kg, ip after 1 hr relative to control; format: functional, organism-based; set-up: dose 7.5 mg/kg
In short: (§1)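 Male Wistar rats (150–230 g), four per group, dosed ip in 1% lactic acid vehicle. Blood taken from the orbital vein under light ether anesthesia before dosing and 1 and 2 h after. EDTA plasma was separated at 1600g for 20 min and frozen at -78 °C. Prolactin was measured by double-antibody rat prolactin RIA, compared with vehicle and time 0 (t test).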

[2] = test system: Rattus norvegicus; test: Increase in prolactin level in Wistar rat plasma at 7.5 mg/kg, ip after 2 hrs relative to control; format: functional, organism-based; set-up: dose 7.5 mg/kg; in short: as §1
[3] = test system: Rattus norvegicus; test: Toxicity assessed as induction of cataleptic extrapyramidal symptoms in Wistar rat at 7.5 mg/kg, ip after 2 hrs by wall descending test; format: organism-based; set-up: dose 7.5 mg/kg, route intraperitoneal; settings: in vivo
In short: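 Male Wistar rats (150–230 g), six per group, dosed ip in 1% lactic acid. Wall descending test: time for a rat hanging on the cage wall to move its hind legs and reach the floor, capped at 120 s. Rats were tested individually, every 30 min up to 420 min. Sedation was scored double-blind at the same time points.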

[4] = test system: Rattus norvegicus; test: Increase in prolactin level in Wistar rat plasma at 5 mg/kg, ip after 1 hr relative to control; format: functional, organism-based; set-up: dose 5 mg/kg
In short: (§2)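 Male Wistar rats (150–230 g; four/group) received drug ip in 1% lactic acid, with a vehicle control group. Orbital-vein blood was taken under light ether anesthesia before dosing and at 1 and 2 h, collected into EDTA on ice. Plasma was spun at 1600g for 20 min and frozen at -78 °C. Prolactin was measured by double-antibody rat prolactin RIA. Comparison was by t test against control and time 0.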

[5] = test system: Rattus norvegicus; test: Increase in prolactin level in Wistar rat plasma at 5 mg/kg, ip after 2 hrs relative to control; format: functional, organism-based; set-up: dose 5 mg/kg; in short: as §2
[6] = test system: Rattus norvegicus; test: Toxicity assessed as induction of cataleptic extrapyramidal symptoms in Wistar rat at 5 mg/kg, ip after 2 hrs by wall descending test; format: organism-based; set-up: dose 5 mg/kg, route intraperitoneal; settings: in vivo
In short: (§3)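 Rats (six/group) were injected ip with 5 mg/kg or 7.5 mg/kg of the parent drugs, or equimolar esters, in 1% lactic acid. Wall descending test: the time for a rat hanging on the cage wall to move its hind legs to the floor was recorded, with a 120 s maximum. Rats were tested every 30 min up to 420 min post-dose.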

[7] = test system: Rattus norvegicus; test: Increase in prolactin level in Wistar rat plasma at 5 to 20 mg/kg, po after 90 to 180 mins relative to control; format: functional, organism-based
In short: (§4)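 Five groups of male Wistar rats (4/group) were gavaged with 1% lactic acid vehicle, 5, 10 or 20 mg/kg, or equimolar 7, 14 or 28 mg/kg of the ester salt. Orbital-vein plasma was sampled under light ether at 0, 90 and 180 min and prolactin assayed by double-antibody RIA. Comparison was by t test against control and time 0.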

[8] = test system: Rattus norvegicus; test: Increase in prolactin level in Wistar rat plasma at 7 to 28 mg/kg, po after 90 to 180 mins relative to control; format: functional, organism-based; in short: as §4
[9] = test system: Rattus norvegicus; test: Decrease in sedation in Wistar rat at 5 to 20 mg/kg, po; format: functional, organism-based
In short: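 Male Wistar rats (150–230 g) were dosed by gavage. During catalepsy testing, sedation/alertness was recorded double-blind. The ip study used this scale: 0 active mobile; * calm and mobile; ** calm and immobile; *** ataxic and non-alert.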

[10] = test system: Rattus norvegicus; test: Reduction of cataleptic behavior in Wistar rat at 5 to 20 mg/kg, po by bar test; format: functional, organism-based
In short: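 Rats were gavaged with 5, 10 or 20 mg/kg or equimolar doses, and catalepsy was scored 4 h post-dose; a time course was run at 5 and 10 mg/kg. Bar test: forelimbs rested on a 5.5 cm bar, and the time to descend to the surface was recorded. Rats were tested individually, hourly, with a 120 s cutoff.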

[11] = test system: Rattus norvegicus; test: Reduction of D-amphetamine-induced hyperactivity in Wistar rat assessed as reduction of wall-climbing at 2.5 mg/kg, po; format: functional, organism-based; set-up: dose 2.5 mg/kg
In short: (§5)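 Male Wistar rats (six/group) were dosed po with 1% lactic acid vehicle (two groups), 2.5 mg/kg or equimolar test agent, or GABA at 1 mg/kg. After 90 min, all groups except one vehicle group received D-amphetamine (2.0 mg/kg ip). Rats were placed singly in barrels, and after 30 min head movements and wall-climbing attempts over 120 s were counted double-blind.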

[12] = test system: Rattus norvegicus; test: Reduction of D-amphetamine-induced hyperactivity in Wistar rat assessed as reduction of head movements at 2.5 mg/kg, po; format: functional, organism-based; set-up: dose 2.5 mg/kg; in short: as §5
[13] = test system: Rattus norvegicus; test: Inhibition of D-amphetamine-induced hyperactivity in Wistar rat at 2.5 mg/kg, po; format: functional, organism-based; set-up: dose 2.5 mg/kg; in short: as §5
[14] = test system: Rattus norvegicus; test: Toxicity assessed as induction of cataleptic extrapyramidal symptoms in orally dosed Wistar rat by bar test; settings: in vivo, po
[15] = test system: Rattus norvegicus; test: Toxicity assessed as induction of cataleptic extrapyramidal symptoms in Wistar rat at 7.5 mg/kg, ip after 7 hrs by wall descending test; format: organism-based; set-up: dose 7.5 mg/kg, route intraperitoneal; settings: in vivo; in short: as §3

| SMILES | Activity [1] | Activity [2] | Activity [4] | Activity [5] | Activity [6] | further results |
| --- | --- | --- | --- | --- | --- | --- |
| OCCN1CCN(CCCN2c3ccccc3Sc3ccc(C(F)(F)F)cc32)CC1 [FLUPHENAZINE] | Active | Active | – | – | – | Activity [3]: Toxic |
| Cl.NCCCC(=O)OCCN1CCN(CCCN2c3ccccc3Sc3ccc(Cl)cc32)CC1 [BL-1020] | – | – | Active | Active | Non-toxic | Activity [7]: Active; Activity [8]: Active; Activity [9]: Active; Activity [10]: Active; Activity [11]: Active; Activity [12]: Active |
| OCCN1CCN(CCCN2c3ccccc3Sc3ccc(Cl)cc32)CC1 [PERPHENAZINE] | – | – | Active | Active | Toxic | Activity [13]: Active; Activity [14]: Dose-dependent effect |
| Cl.NCCCC(=O)OCCN1CCN(CCCN2c3ccccc3Sc3ccc(C(F)(F)F)cc32)CC1 | Active | Active | – | – | – | Activity [15]: Non-toxic |
